Source: ChEMBL document CHEMBL4400536, “Design and synthesis of aminothiazole based Hepatitis B Virus (HBV) capsid inhibitors” (Eur J Med Chem, 2019)
The source made the active and inactive calls. No cut-off for these calls is given here.

Key:
[1] = Renal toxicity in BALB/c mouse assessed as effect on BUN levels at 500 to 1000 mg/kg, ip measured on day 14; type: organism-based; conditions: in vivo
How it was run: (§1)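 Male Balb/c mice, 5 animals, given a single intraperitoneal injection at 0, 500 or 1000 mg/kg. Body weight followed for two weeks. On day 14, blood was taken for hepatic and renal function (AST, ALT, BUN, creatinine). Heart, liver, lung, spleen and kidney were sectioned, HE-stained and examined.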

[2] = target: Core antigen (Hepatitis B virus) (UniProt Q03732); assay: Inhibition of aggregation of HBV capsid (1 to 149 residues) expressed in Escherichia coli assessed as induction of abnormal capsid morphology at 0.2 to 50 uM by TEM analysis
How it was run: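 His-tagged Cp149 was expressed in E. coli (IPTG 1 mM), Ni-affinity purified and kept in PBS. Cp149 (10 μM) in 50 mM HEPES pH 7.5 was preincubated 1 h with compound (0.2–50 μM) or DMSO. Assembly was started with NaCl to 50 mM and equilibrated 60 h at 23 °C. Grids were stained with 2% uranyl acetate and viewed by TEM.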

[3] = target: Core antigen (Hepatitis B virus) (UniProt Q03732); assay: Inhibition of dimerization of HA-tagged Hepatitis B Virus capsid (HBVcAg-N1-154) expressed in HEK293T cells at 50 to 100 uM after 48 hrs by co-immunoprecipitation assay; type: cell-based
How it was run: (§2)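 HEK293T cells were co-transfected with HBc-VN-HA and HBc-VC-FLAG, then treated with DMSO or compound. After 48 h, lysates were co-immunoprecipitated with anti-HA beads and analysed by immunoblot.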

[4] = Acute toxicity in BALB/c mouse assessed as effect on body weight at 500 to 1000 mg/kg, ip measured after 2 weeks; type: organism-based; conditions: in vivo, 336 h; how it was run: as §1
Hepatitis B virus [5] = assay: Antiviral activity against Hepatitis B virus infected in human HepG2.2.15 cells assessed as inhibition of viral replication after 7 days by RT-PCR analysis; type: functional, organism-based
[6] = target: Core antigen (Hepatitis B virus) (UniProt Q03732); assay: Inhibition of dimerization of HA-tagged Hepatitis B Virus capsid (HBVcAg-C155-239) expressed in HEK293T cells at 50 to 100 uM after 48 hrs by Western blot analysis; type: cell-based
How it was run: (§3)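 HEK293T cells were transfected with HBc-VN-HA or HBc-VC-FLAG and treated with DMSO, 50 or 100 μM compound. After 48 h, lysates were western blotted with anti-HA, anti-FLAG and anti-GAPDH.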

[7] = target: Core antigen (Hepatitis B virus) (UniProt Q03732); assay: Inhibition of dimerization of HA-tagged Hepatitis B Virus capsid (HBVcAg-N1-154) expressed in HEK293T cells at 50 to 100 uM after 48 hrs by Western blot analysis; type: cell-based; how it was run: as §3
[8] = Renal toxicity in BALB/c mouse assessed as effect on CRE levels at 500 to 1000 mg/kg, ip measured on day 14; type: organism-based; conditions: in vivo; how it was run: as §1
[9] = target: Core antigen (Hepatitis B virus) (UniProt Q03732); assay: Inhibition of dimerization of HA-tagged Hepatitis B Virus capsid (HBVcAg-C155-239) expressed in HEK293T cells at 50 to 100 uM after 48 hrs by co-immunoprecipitation assay; type: cell-based; how it was run: as §2
[10] = Acute toxicity in BALB/c mouse assessed as effect on lung at 500 to 1000 mg/kg, ip measured on day 14 by hematoxylin and eosin staining based assay; type: organism-based; conditions: in vivo; how it was run: as §1
[11] = Cytotoxicity against human HepG2.2.15 cells; type: cell-based, HepG2 2.2.15
Hepatitis B virus [12] = assay: Antiviral activity against Hepatitis B virus infected in BALB/c mouse injected with replication-competent HBV DNA plasmid HBV-1.2mer assessed as reduction in HBsAg replication at 30 mg/kg, iv measured after 2 weeks by ELISA; type: functional, organism-based
How it was run: (§4)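 BALB/c transgenic mice carrying the replication-competent HBV-1.2mer plasmid were bled at day 0 for HBV DNA copies and randomly split into two groups of 3 males. Each group got 30 mg/kg compound or DMSO by tail vein, every 2 days, for 2 weeks. Blood was then collected. HBV DNA was measured by real-time PCR and HBsAg by ELISA.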

Hepatitis B virus [13] = assay: Antiviral activity against Hepatitis B virus infected in BALB/c mouse injected with replication-competent HBV DNA plasmid HBV-1.2mer assessed as reduction in viral DNA replication at 30 mg/kg, iv measured after 2 weeks by RT-PCR analysis; type: functional, organism-based; how it was run: as §4
[14] = Acute toxicity in BALB/c mouse assessed as effect on spleen at 500 to 1000 mg/kg, ip measured on day 14 by hematoxylin and eosin staining based assay; type: organism-based; conditions: in vivo; how it was run: as §1
[15] = target: Core antigen (Hepatitis B virus) (UniProt Q03732); assay: Inhibition of GFP-fused Hepatitis B Virus capsid (HBVcAg-VFP-C155-239) expressed in HEK293T cells assessed as reduction in capsid assembly after 48 hrs by fluorescence microscopic analysis; type: cell-based
How it was run: (§5)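 BiFC assay: HBc fused to Venus fragments VN (1–154) and VC (155–239) were co-transfected into 293T cells, then compounds were added. The dose series used 0, 0.5, 5 and 50 μM; SAR used 50 μM as percent inhibition. After 48 h, reconstituted fluorescence was read as mean fluorescent intensity on a plate reader, with fluorescence microscopy images.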

[16] = Acute toxicity in BALB/c mouse assessed as effect on heart at 500 to 1000 mg/kg, ip measured on day 14 by hematoxylin and eosin staining based assay; type: organism-based; conditions: in vivo; how it was run: as §1
[17] = Hepatic toxicity in BALB/c mouse assessed as effect on AST levels at 500 to 1000 mg/kg, ip measured on day 14; type: organism-based; conditions: in vivo; how it was run: as §1
[18] = Hepatic toxicity in BALB/c mouse assessed as effect on ALT levels at 500 to 1000 mg/kg, ip measured on day 14; type: organism-based; conditions: in vivo; how it was run: as §1
[19] = target: Core antigen (Hepatitis B virus) (UniProt Q03732); assay: Inhibition of GFP-fused Hepatitis B Virus capsid expressed in HEK293T cells at 50 uM after 48 hrs relative to control; type: cell-based; how it was run: as §5
[20] = Acute toxicity in BALB/c mouse assessed as effect on kidney at 500 to 1000 mg/kg, ip measured on day 14 by hematoxylin and eosin staining based assay; type: organism-based; conditions: in vivo; how it was run: as §1
[21] = Acute toxicity in BALB/c mouse assessed as effect on liver at 500 to 1000 mg/kg, ip measured on day 14 by hematoxylin and eosin staining based assay; type: organism-based; conditions: in vivo; how it was run: as §1
[22] = target: Core antigen (Hepatitis B virus) (UniProt Q03732); assay: Inhibition of GFP-fused Hepatitis B Virus capsid (HBVcAg-GFP-N1-154) expressed in HEK293T cells assessed as reduction in capsid assembly after 48 hrs by fluorescence microscopic analysis; type: cell-based; how it was run: as §5
Hepatitis B virus [23] = assay: Antiviral activity against Hepatitis B virus infected in human […] assessed as reduction in viral DNA replication at 30 mg/kg dosed orthotopically every 3 days for 4 weeks by RT-PCR analysis; type: functional, organism-based

Sequence of Core antigen (Hepatitis B virus) (Q03732 as listed by the source): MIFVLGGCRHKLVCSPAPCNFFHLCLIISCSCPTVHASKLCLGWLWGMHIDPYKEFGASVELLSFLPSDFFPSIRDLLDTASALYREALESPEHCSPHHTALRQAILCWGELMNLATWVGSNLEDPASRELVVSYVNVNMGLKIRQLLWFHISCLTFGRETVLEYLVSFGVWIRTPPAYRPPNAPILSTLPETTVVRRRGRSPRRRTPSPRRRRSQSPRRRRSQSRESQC

With `O=S(=O)(Nc1ncc(C(Oc2ccc3cc(Br)ccc3c2)c2ccc(Cl)cc2)s1)c1cccc2cccnc12` (centres undefined) the Activity [1] was “Non-Toxic”, the inhibition [2] was “Active” and the inhibition [3] was “Active”. The Activity [4] was “Non-Toxic”, the inhibition (Hepatitis B virus [5]) was “Dose-dependent effect” and the IC50 (Hepatitis B virus [5]; HepG2.2.15, 168 h) was 183 nM. For the same compound, the inhibition [6] was “Active”, the inhibition [7] was “Active” and the Activity [8] was “Non-Toxic”. The inhibition [9] was “Active”, the Activity [10] was “Non-Toxic” and the CC50 [11] was > 50 µM. The Activity (Hepatitis B virus [12]) was “Active”, the Activity (Hepatitis B virus [13]) was “Active” and the Activity [14] was “Non-Toxic”. For the same compound, the inhibition [15] was “Dose-dependent effect”, the Activity [16] was “Non-Toxic” and the Activity [17] was “Non-Toxic”. For the same compound, the Activity [18] was “Non-Toxic”, the inhibition [19] was 63% and the Activity [20] was “Non-Toxic”. For the same compound, the Activity [21] was “Non-Toxic”, the inhibition [22] was “Dose-dependent effect” and the Activity (Hepatitis B virus [23]) was “Active”.
